According to ChEMBL document CHEMBL1926515, “Synthesis and QSAR study of novel cytotoxic spiro[3H-indole-3,2'(1'H)-pyrrolo[3,4-c]pyrrole]-2,3',5'(1H,2'aH,4'H)-triones” (Eur J Med Chem, 2012):

Experiments:
Format in all cases: functional, cell-based
[1] = system: MCF7; test: Cytotoxicity against human MCF7 cells after 48 hrs by sulforhodamine B assay; conditions: MCF7, 48 h
Outline: (§1)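 Cells were seeded at 5×10^4–10^5 per well and allowed to attach for 24 h. Cells were then fixed and SRB-stained, washed with acetic acid, and the dye was recovered in Tris-EDTA for A564. Surviving fraction = OD treated/OD control. IC50 was taken as 50% growth inhibition relative to control, from mean values. Doxorubicin served as reference.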

[2] = system: HCT-116; test: Cytotoxicity against human HCT116 cells after 48 hrs by sulforhodamine B assay; conditions: HCT-116, 48 h; outline: as §1
[3] = system: HepG2; test: Cytotoxicity against human HepG2 cells after 48 hrs by sulforhodamine B assay; conditions: HepG2, 48 h; outline: as §1

SMILES | IC50 [1] [µM] | IC50 [2] [µM] | IC50 [3] [µM]
COc1ccc2c(c1)C1(C(=O)N2)C2C(=O)N(c3ccc(Cl)cc3)C(=O)C2CN1C (configuration not stated) | 38.7 | 47.4 | 43.4
CN1CC2C(=O)N(c3ccccc3)C(=O)C2C12C(=O)Nc1ccccc12 (configuration not stated) | 35.6 | 63.7 | 32.9
CN1CC2C(=O)N(c3ccccc3)C(=O)C2C12C(=O)Nc1ccc(Cl)cc12 (configuration not stated) | 38.7 | 33 | 33
COc1ccc2c(c1)C1(C(=O)N2)C2C(=O)N(c3ccccc3)C(=O)C2CN1C (configuration not stated) | 44.8 | 34.1 | 44.2
CN1CC2C(=O)N(c3ccc(Cl)cc3)C(=O)C2C12C(=O)Nc1ccccc12 (configuration not stated) | 43 | 36.8 | 32.4
CN1CC2C(=O)N(c3ccc(Cl)cc3)C(=O)C2C12C(=O)Nc1ccc(Cl)cc12 (configuration not stated) | 40.6 | 35.5 | 29.2
CN1CC2C(=O)N(c3ccc(F)cc3)C(=O)C2C12C(=O)Nc1ccccc12 (configuration not stated) | 33.9 | 42.4 | 87.3
CN1CC2C(=O)N(c3ccc(F)cc3)C(=O)C2C12C(=O)Nc1ccc(Cl)cc12 (configuration not stated) | 89.9 | 73.3 | 41.1
COc1ccc2c(c1)C1(C(=O)N2)C2C(=O)N(c3ccc(F)cc3)C(=O)C2CN1C (configuration not stated) | 44 | 31.3 | 27.7
Cc1ccc(N2C(=O)C3CN(C)C4(C(=O)Nc5ccccc54)C3C2=O)cc1 (configuration not stated) | 37.6 | 46.1 | 77.1
Cc1ccc(N2C(=O)C3CN(C)C4(C(=O)Nc5ccc(Cl)cc54)C3C2=O)cc1 (configuration not stated) | 49.9 | > 126 | 63.2
COc1ccc2c(c1)C1(C(=O)N2)C2C(=O)N(c3ccc(C)cc3)C(=O)C2CN1C (configuration not stated) | 46.8 | 46.2 | 12.2
COc1ccc(N2C(=O)C3CN(C)C4(C(=O)Nc5ccccc54)C3C2=O)cc1 (configuration not stated) | 48 | 53.6 | 72.5
COc1ccc(N2C(=O)C3CN(C)C4(C(=O)Nc5ccc(Cl)cc54)C3C2=O)cc1 (configuration not stated) | 38.1 | 41 | 28.9
COc1ccc(N2C(=O)C3CN(C)C4(C(=O)Nc5ccc(OC)cc54)C3C2=O)cc1 (configuration not stated) | 42.7 | 40.9 | 49.7
COc1cccc2c1C(=O)c1c(O)c3c(c(O)c1C2=O)C[C@@](O)(C(=O)CO)C[C@@H]3O[C@H]1C[C@H](N)[C@H](O)[C@H](C)O1 [DOXORUBICIN] | – | 6.86 | 7.36
